Experimental data: ChEMBL document CHEMBL1143813, “Assessment and continued validation of the malaria SYBR green I-based fluorescence assay for use in malaria drug screening” (Antimicrob Agents Chemother, 2007)
≈ marks a conversion by molar mass, not a printed value.

Columns and labels:
Type in all cases: functional, organism-based
Plasmodium falciparum [1] = assay: (§1) In vitro antimalarial activity against Plasmodium falciparum W2 after 72 hrs in SYBR green fluorescence assay; settings: W2, 72 h
In short: (§2)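 P. falciparum D6 or W2 at late-ring/early-trophozoite stage, conditioned 3–4 days in the test medium (TCM, TCMA with Albumax I in place of plasma, FAF folic acid/pABA-free, or FAFA). Cultured 72 h at 37°C (5% CO₂, 5% O₂, N₂) with 11 twofold drug dilutions, 1% parasitemia, 2% hematocrit. SYBR green I lysis buffer added, 1 h at room temperature, RFU read. Plate-edge wells excluded.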

Plasmodium falciparum [2] = assay: In vitro antimalarial activity against Plasmodium falciparum D6 after 72 hrs by SYBR green fluorescence assay; settings: D6, 72 h; in short: as §2
Plasmodium falciparum [3] = assay: In vitro antimalarial activity against Plasmodium falciparum W2 after 72 hrs by SYBR green fluorescence assay; settings: W2, 72 h; in short: as §2
Plasmodium falciparum [4] = assay: (§3) In vitro antimalarial activity against Plasmodium falciparum D6 after 72 hrs in SYBR green fluorescence assay; settings: D6, 72 h; in short: as §2
Plasmodium falciparum [5] = assay: as §1; settings: W2, 72 h; remark: listed apart in the source
Plasmodium falciparum [6] = assay: as §3; settings: D6, 72 h; in short: as §2; remark: listed apart in the source
Plasmodium falciparum [7] = assay: Antimalarial activity against Plasmodium falciparum D6 as reduced [3H]hypoxanthine uptake after 72 hrs
Plasmodium falciparum [8] = assay: Antimalarial activity against Plasmodium falciparum W2 as reduced [3H]hypoxanthine uptake after 72 hrs
Plasmodium falciparum [9] = assay: as §3; settings: D6, 72 h; in short: as §2; remark: listed apart in the source
Plasmodium falciparum [10] = assay: as §1; settings: W2, 72 h; remark: listed apart in the source

Compound | IC50 (Plasmodium falciparum [1]) [ng/mL] | IC50 (Plasmodium falciparum [2]) [ng/mL] | IC50 (Plasmodium falciparum [3]) [ng/mL] | IC50 (Plasmodium falciparum [4]) [ng/mL] | IC50 (Plasmodium falciparum [5]) [ng/mL] | IC50 (Plasmodium falciparum [6]) [ng/mL] | IC50 (Plasmodium falciparum [7]) [ng/mL] | IC50 (Plasmodium falciparum [8]) [ng/mL] | IC50 (Plasmodium falciparum [9]) [ng/mL] | IC50 (Plasmodium falciparum [10]) [ng/mL]
C=CC1CN2CC[C@H]1C[C@H]2[C@H](O)c1ccnc2ccc(OC)cc12 (single isomer, unassigned) [QUININE] | 167 (≈ 0.516 µM) | 11.3 (≈ 0.0348 µM) | 128 (≈ 0.396 µM) | 14.9 (≈ 0.0459 µM) | 162 (≈ 0.5 µM) | 11.9 (≈ 0.0367 µM) | 5 (≈ 0.0154 µM) | 36 (≈ 0.111 µM) | 15.8 (≈ 0.0487 µM) | –
C[C@@H]1CC[C@H]2[C@@H](C)C(=O)O[C@@H]3O[C@@]4(C)CC[C@@H]1[C@]32OO4 [ARTEMISININ] | 1 (≈ 0.00354 µM) | – | – | – | 1.2 (≈ 0.00425 µM) | 1.6 (≈ 0.00567 µM) | 2.4 (≈ 0.0085 µM) | 1.7 (≈ 0.00602 µM) | 1.25 (≈ 0.00443 µM) | 1.1 (≈ 0.0039 µM)
CC[C@H]1OC(=O)[C@H](C)[C@@H](O[C@H]2C[C@@](C)(OC)[C@@H](O)[C@H](C)O2)[C@H](C)[C@@H](O[C@@H]2O[C@H](C)C[C@H](N(C)C)[C@H]2O)[C@](C)(O)C[C@@H](C)CN(C)[C@H](C)[C@@H](O)[C@]1(C)O [AZITHROMYCIN] | 1620 (≈ 2.17 µM) | 15300 (≈ 20.4 µM) | 2730 (≈ 3.65 µM) | 10100 (≈ 13.4 µM) | 1850 (≈ 2.47 µM) | 14400 (≈ 19.2 µM) | 3750 (≈ 5 µM) | 5500 (≈ 7.34 µM) | 10100 (≈ 13.5 µM) | 4490 (≈ 5.99 µM)
Nc1ccc(S(=O)(=O)c2ccc(N)cc2)cc1 [DAPSONE] | – | – | – | 3.1 (≈ 0.0125 µM) | 156 (≈ 0.629 µM) | 10.2 (≈ 0.0411 µM) | 2.9 (≈ 0.0117 µM) | 124 (≈ 0.5 µM) | – | 242 (≈ 0.973 µM)
C[C@H]1c2cccc(O)c2C(=O)C2=C(O)[C@]3(O)C(=O)C(C(N)=O)=C(O)[C@@H](N(C)C)[C@@H]3[C@@H](O)[C@@H]21.O [DOXYCYCLINE] | 2410 | 2370 | 2280 | 857 | 1860 | 1850 | 483 | 814 | 1180 | 2130
O[C@@H](c1cc(C(F)(F)F)nc2c(C(F)(F)F)cccc12)[C@H]1CCCCN1 [MEFLOQUINE] | 16.2 (≈ 0.0428 µM) | 19.9 (≈ 0.0526 µM) | 8.9 (≈ 0.0235 µM) | 32.8 (≈ 0.0867 µM) | 17.4 (≈ 0.046 µM) | 16 (≈ 0.0423 µM) | – | 2.3 (≈ 0.00608 µM) | 43.7 (≈ 0.116 µM) | 9.7 (≈ 0.0256 µM)
CCc1nc(N)nc(N)c1-c1ccc(Cl)cc1 [PYRIMETHAMINE] | – | – | – | 0.5 (≈ 0.00201 µM) | – | 0.4 (≈ 0.00161 µM) | 0.1 (≈ 0.000402 µM) | 11.9 (≈ 0.0478 µM) | – | 37.6 (≈ 0.151 µM)
COc1ncnc(NS(=O)(=O)c2ccc(N)cc2)c1OC [SULFADOXINE] | – | – | – | 10.5 (≈ 0.0338 µM) | 1640 (≈ 5.29 µM) | 2.4 (≈ 0.00773 µM) | 16 (≈ 0.0516 µM) | 1110 (≈ 3.59 µM) | – | 2420 (≈ 7.79 µM)
